# Measurements from ChEMBL document CHEMBL5506039, “Discovery and Optimization of Tambjamines as a Novel Class of Antileishmanial Agents” (J Med Chem, 2024).
# Activity calls are given as the source filed them. No cut-off for these calls is given here.
# Assays:
# [1] = Cytotoxicity against mouse J774.A1 cells assessed as cell survival at 0.1 uM measured after 96 hrs by SYBR Green II dye based analysis relative to control; type: toxicity; details: read-out: Survival
# Procedure, shortened: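 Uninfected J774A.1 mouse macrophages were plated at 1 × 10⁴ cells/well in DMEM with 10% heat-inactivated FBS and left 3 h at 37 °C to reattach. Compounds were added from DMSO, and analogues were screened at 0.1 μM. After 96 h at 37 °C in 5% CO₂, medium was removed. SYBR Green II (1:1000 in 1% Triton/PBS) was added for 1 h in the dark at room temperature, and fluorescence was read at Ex 485/Em 535 as a DNA-content measure of viability.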
# [2] = Therapeutic index, ratio of EC50 for mouse J774.A1 cells to EC50 for antileishmanial activity against Leishmania mexicana MNYC/BZ/62/M379 amastigotes expressing red-shifted firefly luciferase from integrated ribosomal (28S) RNA locus infected in mouse J774.A1 cells; type: toxicity, cell-based; details: read-out: TI
# Leishmania mexicana [3] = test: Antileishmanial activity against Leishmania mexicana amastigotes expressing red-shifted firefly luciferase from integrated ribosomal (28S) RNA locus infected in female BALB/c mouse assessed as retardation of lesion progression by measuring reduction in footpad lesion at 40 mg/kg/day, po …; type: functional, organism-based; details: time 20-29 day
# HepG2 = test: Cytotoxicity against human HepG2 cells assessed as inhibition of cell growth incubated for 48 hrs by MTT assay; type: toxicity, cell-based
# Procedure, shortened: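 HepG2 cells, 2.5 × 10⁴/well in supplemented complete MEM, settled overnight at 37 °C, 5% CO₂. Compounds given as 11 duplicate 1.6-fold dilutions, 10 to 0.15 μg/mL, for 48 h. MTT added for 1 h in the dark at room temperature, formazan dissolved in acidified isopropanol, absorbance read. Triplicate runs; IC50 by sigmoidal variable-slope regression.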
# Leishmania mexicana [4] = test: Antileishmanial activity against Leishmania mexicana MNYC/BZ/62/M379 amastigotes expressing red-shifted firefly luciferase from integrated ribosomal (28S) RNA locus infected in mouse J774.A1 cells assessed as reduction in parasite survival measured after 96 hrs by luminescence based analysis; type: functional, organism-based; details: MNYC/BZ/62/M379, J774.A1, 96 h
# Procedure, shortened: (§1)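 J774A.1 macrophages infected with stationary-phase luciferase-expressing promastigotes at 10:1 parasites:macrophage, overnight at 37 °C, 5% CO₂. Non-internalized parasites washed off and 1 × 10⁴ cells/well replated in MEM/10% HI-FBS. Compounds in DMSO added as serial 3-fold dilutions (typically 10 μM–1 nM) for 96 h. Luciferase luminescence read; EC50 from log-transformed sigmoidal variable-slope fit. Mean ± SD of ≥2 independent experiments.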
# Leishmania mexicana [5] = test: Antileishmanial activity against Leishmania mexicana MNYC/BZ/62/M379 amastigotes expressing red-shifted firefly luciferase from integrated ribosomal (28S) RNA locus infected in mouse J774.A1 cells assessed as parasite survival at 0.1 uM measured after 96 hrs by luminescence based analysis relative to control; type: functional; details: MNYC/BZ/62/M379, J774.A1
# Leishmania mexicana [6] = test: Antileishmanial activity against Leishmania mexicana amastigotes expressing red-shifted firefly luciferase from integrated ribosomal (28S) RNA locus infected in female BALB/c mouse assessed as retardation of lesion progression by measuring reduction in luminescence signal over infected footpad at …; type: functional, organism-based; details: dose 40.0 mg/kg/day, route po, time 20-29 day
# [7] = Metabolic stability in pre-warmed pooled human liver microsomes assessed as half life at 1 uM measured upto 60 mins by LC-MS analysis; type: ADME, Microsome
# Procedure, shortened: (§2)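 Compound at 1 μM final with 0.5 mg/mL pooled human or mouse liver microsomes, 1.3 mM NADP and 3.3 mM MgCl₂ in 100 mM potassium phosphate, pH 7.4. Reaction started with 1 U/mL G6PD at 37 °C with shaking.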
# [8] = Cytotoxicity against mouse J774.A1 cells assessed as reduction in cell survival measured after 96 hrs by SYBR Green II dye based analysis; type: toxicity
# Procedure, shortened: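 Uninfected J774A.1 macrophages, 1 × 10⁴ cells/well in DMEM/10% HI-FBS, reattached 3 h, then exposed to compounds for 96 h. DNA content read after lysis with SYBR Green II (1:1000 in 1% Triton/PBS), 1 h dark at room temperature, fluorescence Ex 485/Em 535.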
# [9] = Therapeutic index, ratio of IC50 for human HepG2 cells to EC50 for antileishmanial activity against Leishmania donovani amastigotes expressing red-shifted firefly luciferase from integrated ribosomal (28S) RNA locus infected in mouse J774.A1 cells; type: toxicity, cell-based; details: read-out: TI
# Procedure, shortened: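 TI computed as HepG2 IC50 divided by L. donovani EC50. HepG2: MTT assay with 48 h exposure to 10–0.15 μg/mL (1.6-fold dilutions), triplicates, sigmoidal variable-slope fit. Amastigotes: J774A.1 macrophages infected with RS-luciferase promastigotes at 10:1, washed after 24 h, then 96 h compound exposure (3-fold dilutions, 10 μM–1 nM) in MEM/10% HI-FBS at 37 °C, 5% CO₂; luciferase readout.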
# Leishmania donovani = test: Antileishmanial activity against Leishmania donovani amastigotes expressing red-shifted firefly luciferase from integrated ribosomal (28S) RNA locus infected in mouse J774.A1 cells assessed as reduction in parasite growth measured after 96 hrs by luminescence based analysis; type: functional, organism-based; details: J774.A1, 96 h; procedure, shortened: as §1
# Leishmania mexicana [10] = test: Antileishmanial activity against Leishmania mexicana MNYC/BZ/62/M379 amastigotes expressing red-shifted firefly luciferase from integrated ribosomal (28S) RNA locus infected in mouse J774.A1 cells assessed as inhibition of parasite growth at 0.1 uM measured after 96 hrs by luminescence based analysis relative to control; type: functional; details: MNYC/BZ/62/M379, J774.A1, read-out: INH
# [11] = Metabolic stability in pre-warmed pooled mouse liver microsomes assessed as half life at 1 uM measured upto 60 mins by LC-MS analysis; type: ADME, Microsome; procedure, shortened: as §2
# [12] = Cmax in male ICR-CD1 mouse plasma at 40 mg/kg, po administered as single dose and measured upto 72 hrs; type: ADME, organism-based; details: in vivo
# Procedure, shortened: (§3)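 Oral (intragastric) single dose, formulated in 50% PEG-400:50% sterile water, given to male ICR-CD1 mice (23–28 g), three per time point. Terminal cardiac-puncture blood (heparinized) and liver taken at 0, 0.5, 1, 2, 4, 8, 24, 30, 48, 54 and 72 h. Plasma separated by centrifugation at 4 °C. Samples held at −80 °C before drug quantitation and PK parameter calculation.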
# [13] = Mutagenicity in Salmonella typhimurium TA100 assessed as increase in revertant rate upto 10 uM incubated for 96 hrs in absence of S9 fraction by AMES test; type: toxicity; details: salmonella enterica subsp. enterica serovar typhimurium, s9, 96 h
# Procedure, shortened: (§4)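 96-well Ames format: overnight 37 °C cultures of TA98 and TA100 mixed with exposure medium, with or without S9. Compound tested up to 10 μM, plates incubated 96 h at 37 °C and positive wells over background scored visually. Positive controls were 2-aminoanthracene (with S9) and 4-nitroquinoline N-oxide plus 2-nitrofluorene (without S9).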
# [14] = AUC (0 to last) in male ICR-CD1 mouse plasma at 40 mg/kg, po administered as single dose and measured upto 72 hrs; type: ADME, organism-based; details: in vivo; procedure, shortened: as §3
# [15] = Mutagenicity in Salmonella typhimurium […] assessed as increase in revertant rate upto 10 uM incubated for 96 hrs in absence of S9 fraction by AMES test; type: toxicity; details: salmonella enterica subsp. enterica serovar typhimurium, s9, 96 h; procedure, shortened: as §4
# [16] = Extrapolated AUC in male ICR-CD1 mouse liver at 40 mg/kg, po administered as single dose and measured upto 72 hrs; type: ADME, organism-based; details: in vivo; procedure, shortened: as §3
# [17] = Mutagenicity in Salmonella typhimurium TA100 assessed as increase in revertant rate upto 10 uM incubated for 96 hrs in presence of S9 fraction by AMES test; type: toxicity, subcellular; details: salmonella enterica subsp. enterica serovar typhimurium, s9, 96 h; procedure, shortened: as §4
# [18] = AUC (0 to infinity) in male ICR-CD1 mouse liver at 40 mg/kg, po administered as single dose and measured upto 72 hrs; type: ADME, organism-based; details: in vivo; procedure, shortened: as §3
# [19] = Apparent elimination half life in male ICR-CD1 mouse plasma at 40 mg/kg, po administered as single dose and measured upto 72 hrs; type: ADME, organism-based; details: in vivo; procedure, shortened: as §3
# [20] = AUC (0 to last) in male ICR-CD1 mouse liver at 40 mg/kg, po administered as single dose and measured upto 72 hrs; type: ADME, organism-based; details: in vivo; procedure, shortened: as §3
# [21] = Cmax in male ICR-CD1 mouse liver at 40 mg/kg, po administered as single dose and measured upto 72 hrs; type: ADME, organism-based; details: in vivo; procedure, shortened: as §3
# [22] = Tmax in male ICR-CD1 mouse liver at 40 mg/kg, po administered as single dose and measured upto 72 hrs; type: ADME, organism-based; details: in vivo; procedure, shortened: as §3
# [23] = Mutagenicity in Salmonella typhimurium […] assessed as increase in revertant rate upto 10 uM incubated for 96 hrs in presence of S9 fraction by AMES test; type: toxicity, subcellular; details: salmonella enterica subsp. enterica serovar typhimurium, s9, 96 h; procedure, shortened: as §4
# [24] = AUC (0 to infinity) in male ICR-CD1 mouse plasma at 40 mg/kg, po administered as single dose and measured upto 72 hrs; type: ADME, organism-based; details: in vivo; procedure, shortened: as §3
# [25] = Tmax in male ICR-CD1 mouse plasma at 40 mg/kg, po administered as single dose and measured upto 72 hrs; type: ADME, organism-based; details: in vivo; procedure, shortened: as §3
# [26] = Apparent elimination half life in male ICR-CD1 mouse liver at 40 mg/kg, po administered as single dose and measured upto 72 hrs; type: ADME, organism-based; details: in vivo; procedure, shortened: as §3
# [27] = Extrapolated AUC in male ICR-CD1 mouse plasma at 40 mg/kg, po administered as single dose and measured upto 72 hrs; type: ADME, organism-based; details: in vivo; procedure, shortened: as §3
SMILES,"viability at 96 h, 0.1 µM [1]",selectivity ratio [2],Activity (Leishmania mexicana [3]),IC50 (HepG2),EC50 (Leishmania mexicana [4]),survival at 0.1 µM (Leishmania mexicana [5]),Activity (Leishmania mexicana [6]),half-life at 1 µM [7],EC50 at 96 h [8],selectivity ratio [9],EC50 (Leishmania donovani),percent inhibition of parasite growth at 0.1 µM (Leishmania mexicana [10]),half-life at 1 µM [11],other results
CCC1=C(CC)/C(=C/N[C@H]2CC[C@H](C)CC2)N=C1c1ccc[nH]1.Cl,87.8%,19,Active,15900 nM,73.3 nM,17.1%,Active,23.3 min,1420 nM,–,–,–,–,–
COC1=CC(c2ccc[nH]2)=N/C1=C\NC1CCCCCC1.Cl,99.6%,17,–,–,32.5 nM,4.84%,–,52.1 min,550 nM,73,139 nM,> 95%,–,–
CC1=C(C)/C(=C/NC2CCCCCC2)N=C1c1ccc(CC(C)C)[nH]1.Cl,74.5%,28,–,–,44.3 nM,2.3%,–,> 60 min,1240 nM,–,–,> 96%,> 60 min,–
CC1=C(C)/C(=C/NC2CCCCCC2)N=C1c1ccc[nH]1.Cl,62.8%,16,–,21300 nM,55 nM,18.2%,–,45.1 min,908 nM,268,79.5 nM,< 80%,–,–
C(/NC1CCCCC1)=C1/N=C(c2ccc[nH]2)C2=C1CCCC2.Cl,60.3%,23,Active,8210 nM,130 nM,40.9%,Active,26.7 min,2930 nM,–,–,–,–,–
CCc1ccc(C2=N/C(=C\NC3CCCCCC3)C(C)=C2C)[nH]1.Cl,71.2%,28,Active,2990 nM,40.9 nM,3.7%,Active,> 60 min,1140 nM,–,–,> 96%,> 60 min,Cmax [12]: 35 ng/mL; Activity [13]: Non-Toxic; AUClast [14]: 2421 ng·h/mL; Activity [15]: Non-Toxic; %AUCextra [16]: 0.262%; Activity [17]: Non-Toxic; AUC [18]: 23043 ng·h/mL; betat1/2(app) [19]: > 72 h; AUClast [20]: 22982 ng·h/mL; Cmax [21]: 3667 ng/mL; Tmax [22]: 120 min; Activity [23]: Non-Toxic; AUC [24]: 206250 ng·h/mL; Tmax [25]: 0 h; betat1/2(app) [26]: > 36 h; %AUCextra [27]: 98.8%
